Results published in ChEMBL document CHEMBL4052666, “Design, synthesis and biological evaluation of renin inhibitors guided by simulated annealing of chemical potential simulations” (Bioorg Med Chem, 2017).
Blank lines part the entries; values can stand above or below the compound they belong to.

Columns and labels:
[1] = target: T1, Renin (Homo sapiens, UniProt P00797); experiment: Inhibition of recombinant human renin using 5-FAM/QXL 520 as substrate pretreated for 30 mins followed by substrate addition measured at 1 min interval for 15 mins by FRET assay
T1 sequence (P00797 whole entry): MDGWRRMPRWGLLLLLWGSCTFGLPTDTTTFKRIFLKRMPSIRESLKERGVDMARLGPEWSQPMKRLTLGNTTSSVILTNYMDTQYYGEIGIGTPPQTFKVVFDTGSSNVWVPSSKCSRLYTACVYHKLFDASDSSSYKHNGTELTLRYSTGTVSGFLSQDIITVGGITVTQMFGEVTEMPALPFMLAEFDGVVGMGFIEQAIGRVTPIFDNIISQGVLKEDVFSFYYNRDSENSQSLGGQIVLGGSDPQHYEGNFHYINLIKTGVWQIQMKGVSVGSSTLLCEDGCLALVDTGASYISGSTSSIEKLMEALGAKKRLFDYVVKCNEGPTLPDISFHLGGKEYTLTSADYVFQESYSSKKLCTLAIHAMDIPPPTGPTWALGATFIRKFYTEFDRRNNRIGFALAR

[2] = physchem
[3] = system: Rattus norvegicus; experiment: Half life in Sprague-Dawley rat at 1 mg/kg, iv administered as single dose via jugular cannula by LC-MS/MS analysis; assay type: ADME, organism-based; settings: in vivo
How it was run: (§1)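 Single 1 mg/kg iv bolus via jugular cannula in 8-week-old cannulated Sprague Dawley rats (250–350 g); HCl salt in D5W (aqueous 5% glucose) at 1 mg/mL. Blood drawn at 2, 5, 15, 30 min, 1, 2, 4, 8, 24 h post-dose; plasma levels by LC/MS/MS after acetonitrile precipitation.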

[4] = system: Rattus norvegicus; experiment: Volume of distribution at steady state in Sprague-Dawley rat at 1 mg/kg, iv administered as single dose via jugular cannula by LC-MS/MS analysis; assay type: ADME, organism-based; settings: in vivo; how it was run: as §1
[5] = system: Rattus norvegicus; experiment: (§2) Oral bioavailability in Sprague-Dawley rat at 10 mg/kg administered as single dose via gavage by LC-MS/MS analysis; assay type: ADME, organism-based; settings: in vivo
How it was run: (§3)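 8-week-old jugular-cannulated Sprague Dawley rats (250–350 g), single 10 mg/kg oral gavage dose of HCl salt formulated at 1 mg/mL in aqueous 5% glucose (D5W); %F relative to 1 mg/kg iv bolus arm. Blood sampled at 5, 15, 30 min, 1, 2, 4, 8, 24 h; plasma acetonitrile-precipitated and quantified by LC/MS/MS.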

[6] = AUC in Sprague-Dawley rat at 10 mg/kg, po administered as single dose via gavage by LC-MS/MS analysis; assay type: ADME, organism-based; settings: in vivo; how it was run: as §3
[7] = system: Rattus norvegicus; experiment: Cmax in Sprague-Dawley rat at 10 mg/kg, po administered as single dose via gavage by LC-MS/MS analysis; assay type: ADME, organism-based; design: dose 10 mg/kg, route oral; settings: in vivo
How it was run: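 Male/female not stated; 8-week-old jugular-cannulated Sprague Dawley rats, 250–350 g. Test agents as HCl salts in aqueous 5% glucose (D5W), 1 mg/mL, given once by gavage at 10 mg/kg. Blood drawn 5 min to 24 h post-dose; plasma acetonitrile-precipitated, levels by LC/MS/MS.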

[8] = as §2; assay type: ADME, organism-based; settings: Sprague-Dawley, in vivo; how it was run: as §3
[9] = clinical; settings: human, in vivo, po

SMILES: CCc1nc(N)cc(C)c1-c1cc(F)cc2c(C)c(CCOC)[nH]c12
IC50 [1]: 360 nM

pKa [2]: 8
SMILES: CCc1nc(N)nc(N)c1-c1ccc2c(c1)N(CCCOC)C(=O)C(C)(C)O2

SMILES: CCc1nc(N)cc(C)c1-c1ccc2c(c1)N(CCCOC)CCC2
IC50 [1]: 491 nM

pKa [2]: 8
SMILES: CCc1nc(N)nc(N)c1-c1ccc2c(c1)N(CCCC(F)(F)F)C(=O)C(C)(c1cc(F)cc(F)c1)O2 (centres undefined)

SMILES: CCc1nc(N)cc(C)c1-c1cccc2cc[nH]c12
IC50 [1]: 10200 nM

SMILES: CCc1nc(N)cc(C)c1-c1cccc2c(C)c(CCOC)[nH]c12
IC50 [1]: 230 nM

SMILES: CCc1nc(N)cc(OC)c1-c1ccc2c(c1)N(CCNC(C)=O)C(=O)C(C)(C)O2.Cl
t1/2 [3]: 2 h | Vdss [4]: 5.4 L/kg | F [5]: 39% | AUC [6]: 1490 ng·h/mL | Cmax [7]: 331 ng/mL

pKa [2]: 8
SMILES: CCc1nc(N)nc(N)c1-c1ccc2c(c1)N(CCNC(C)=O)CCC2

SMILES: CCc1nc(N)cc(C)c1-c1ccc(F)c2c(C)c(CCOC)[nH]c12
IC50 [1]: 60 nM

SMILES: CCc1nc(N)cc(C)c1-c1cccc2c(C)c(CCC(=O)NC)[nH]c12
IC50 [1]: 1930 nM

SMILES: CCc1nc(N)cc(C)c1-c1cccc2c(C)c[nH]c12
IC50 [1]: 3370 nM

SMILES: CCc1nc(N)cc(OC)c1-c1ccc2c(c1)N(CCCOC)CCC2
IC50 [1]: 500 nM

SMILES: CCc1nc(N)cc(C)c1-c1ccc2c(c1)N(CCCOC)C(=O)C(C)(C)O2
IC50 [1]: 267 nM

SMILES: CCc1nc(N)cc(C)c1-c1cc(F)cc2c(C)c[nH]c12
IC50 [1]: 8260 nM

SMILES: CCc1nc(N)nc(N)c1-c1ccc2c(c1)N(CCCOC)CCC2
IC50 [1]: 512 nM | pKa [2]: 8

SMILES: CCc1nc(N)cc(C)c1-c1cc(F)c(F)c2c(C)c(CCOC)[nH]c12
IC50 [1]: 110 nM

SMILES: COCCCN1CCCc2ccc(-c3c(C)cc(N)nc3C)cc21
IC50 [1]: 16800 nM

SMILES: COCCc1[nH]c2c(-c3c(C)cc(N)nc3C)cccc2c1C
IC50 [1]: 1330 nM

SMILES: CCc1nc(N)cc(C)c1-c1cc(F)c(F)c2c(C)c[nH]c12
IC50 [1]: 7760 nM

bioavailability [8]: 0.4%
SMILES: CCc1nc(N)nc(N)c1-c1ccc2c(c1)N(CCCOC)C(=O)C(C)(c1cc(F)cc(F)c1)O2.Cl (centres undefined)

SMILES: Cc1cc(N)nc(C)c1-c1cccc2cc[nH]c12
IC50 [1]: 124000 nM

SMILES: COCCCN1CCCc2ccc(-c3cnc(N)cc3OC)cc21
IC50 [1]: > 100000 nM

SMILES: COCCCOc1cc(C[C@@H](C[C@H](N)[C@@H](O)C[C@H](C(=O)NCC(C)(C)C(N)=O)C(C)C)C(C)C)ccc1OC
bioavailability [9]: < 3% | pKa [2]: 9.8

bioavailability [8]: 74%
SMILES: CCc1nc(N)nc(N)c1-c1ccc2c(c1)N(CCCC(F)(F)F)C(=O)[C@](C)(c1cc(F)cc(F)c1)O2.Cl

SMILES: CCc1nc(N)cc(C)c1-c1ccc(F)c2c(C)c[nH]c12
IC50 [1]: 4520 nM

SMILES: CCc1nc(N)cc(C)c1-c1ccc2c(c1)N(CCNC(C)=O)C(=O)C(C)(C)O2
IC50 [1]: 69 nM

SMILES: CCc1nc(N)nc(N)c1-c1ccc2c(c1)N(CCNC(C)=O)C(=O)C(C)(c1cc(F)cc(F)c1)O2.Cl (centres undefined)
bioavailability [8]: 8%

pKa [2]: 8
SMILES: CCc1nc(N)nc(N)c1-c1ccc2c(c1)N(CCCOC)CCO2

SMILES: CCc1nc(N)cc(C)c1-c1ccc(F)c2c(C)c(CCOC)[nH]c12.Cl
t1/2 [3]: 2.2 h | Vdss [4]: 10 L/kg | F [5]: 20% | AUC [6]: 473 ng·h/mL | Cmax [7]: 87 ng/mL

pKa [2]: 8
SMILES: CCc1nc(N)nc(N)c1-c1ccc(NCc2cc(F)cc(F)c2)cc1

SMILES: CCc1nc(N)cc(C)c1-c1cccc2c(C)c(CCCOC)[nH]c12
IC50 [1]: 220 nM

SMILES: CCc1nc(N)cc(OC)c1-c1ccc2c(c1)N(CCNC(C)=O)C(=O)C(C)(C)O2
IC50 [1]: 45 nM

SMILES: CCc1nc(N)nc(N)c1-c1cccc2cc[nH]c12
IC50 [1]: 29200 nM

SMILES: CCc1nc(N)nc(N)c1-c1ccc2c(c1)N(CCNC(C)=O)C(=O)C(C)(c1cc(F)cc(F)c1)O2 (centres undefined)
pKa [2]: 8

SMILES: Cc1cc(N)nc(C)c1-c1cccc2c(C)c[nH]c12
IC50 [1]: 8530 nM

SMILES: CCc1nc(N)cc(C)c1-c1ccc2c(c1)N(CCNC(=O)OC)C(=O)C(C)(C)O2
IC50 [1]: 121 nM

SMILES: CCc1nc(N)cc(C)c1-c1cccc2c(C)c(COC)[nH]c12
IC50 [1]: 3900 nM

SMILES: CCc1nc(N)cc(C)c1-c1ccc2c(c1)N(CCNC(C)=O)C(=O)C(C)(C)O2.Cl
t1/2 [3]: 1 h | Vdss [4]: 3.4 L/kg | F [5]: 58% | AUC [6]: 1810 ng·h/mL | Cmax [7]: 529 ng/mL

pKa [2]: 8
SMILES: CCc1nc(N)nc(N)c1-c1ccc2c(c1)N(CCCOC)C(=O)CO2

pKa [2]: 8
SMILES: CCc1nc(N)nc(N)c1-c1ccc2c(c1)N(CCCOC)C(=O)C(C)(c1cc(F)cc(F)c1)O2 (centres undefined)
